According to ChEMBL document CHEMBL1146725, “Discovery and SAR of potent, orally available and brain-penetrable 5,6-dihydro-4H-3-thia-1-aza-benzo[e]azulen- and 4,5-dihydro-6-oxa-3-thia-1-aza-benzo[e]azulen derivatives as neuropeptide Y Y5 receptor antagonists” (Bioorg Med Chem Lett, 2004):
“And” between values parts separate entries of the source, which are not always exact repeats. Equal values may be shown once.

Assays:
[1] = (§1) Concentration (30 mg/kg, p.o.) in rat hypothalamus after 2 hours; assay type: ADME, organism-based; conditions: hypothalamus, po
How it was run: (§2)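 Male rats (RA238), fasted overnight, given 30 mg/kg by oral gavage (5 mL/kg) in 20% Cremophore EL/water (w/w). Plasma and hypothalamus were sampled at 2 and 6 h post-dose and levels measured by LC-MS. Values are the mean of 3-6 animals per time point, as µg/mL plasma and µg/g hypothalamus.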

[2] = (§3) Concentration (30 mg/kg, p.o.) in rat hypothalamus after 6 hours; assay type: ADME, organism-based; conditions: hypothalamus, po; how it was run: as §2
[3] = (§4) Concentration (30 mg/kg, p.o.) in rat plasma after 6 hours; assay type: ADME, organism-based; conditions: plasma, po; how it was run: as §2
[4] = target: T1, Neuropeptide Y receptor type 5 (Homo sapiens, UniProt Q15761); assay: (§5) In vitro binding affinity against human neuropeptide Y5 receptor
T1 sequence (Q15761 whole entry): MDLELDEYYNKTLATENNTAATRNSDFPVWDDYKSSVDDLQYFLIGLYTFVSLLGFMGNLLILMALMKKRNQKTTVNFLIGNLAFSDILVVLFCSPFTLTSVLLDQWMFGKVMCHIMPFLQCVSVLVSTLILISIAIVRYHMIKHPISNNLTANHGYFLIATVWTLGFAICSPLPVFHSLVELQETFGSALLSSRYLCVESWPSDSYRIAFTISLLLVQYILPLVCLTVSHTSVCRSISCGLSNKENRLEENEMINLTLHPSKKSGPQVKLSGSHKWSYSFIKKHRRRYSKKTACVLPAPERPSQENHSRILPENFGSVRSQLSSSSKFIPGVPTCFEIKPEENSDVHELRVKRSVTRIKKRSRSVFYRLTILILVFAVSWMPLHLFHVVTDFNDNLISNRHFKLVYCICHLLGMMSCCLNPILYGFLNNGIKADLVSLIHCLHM

[5] = Concentration (30 mg/kg, p.o.) in rat plasma after 2 hours; assay type: ADME, organism-based; conditions: plasma, po; how it was run: as §2
[6] = target: T1, Neuropeptide Y receptor type 5; assay: as §5; remark: listed apart in the source
How it was run: (§6)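 Reported as IC50 (nM), each value the mean of three separate experiments.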

[7] = target: T1, Neuropeptide Y receptor type 5; assay: In vitro binding affinity against human neuropeptide Y5 receptor measured as Ca+ response; how it was run: as §6
Rattus norvegicus [8] = assay: as §1; assay type: ADME, organism-based; conditions: in vivo, po, 2 h; how it was run: as §2
Rattus norvegicus [9] = assay: as §3; assay type: ADME, organism-based; conditions: in vivo, po, 6 h; how it was run: as §2
Rattus norvegicus [10] = assay: as §4; assay type: ADME, organism-based; conditions: in vivo, po, 6 h; how it was run: as §2

O=C(C1CCOC1)N1CCC(CNc2nc3c(s2)CCCc2ccc(F)cc2-3)CC1 (stereo not given)
concentration at 2 h [1]: 1220 ng/g | concentration at 6 h [2]: 440 ng/g | concentration at 6 h [3]: 140 ng/mL | IC50 [4]: 1 nM | concentration at 2 h [5]: 540 ng/mL

CCCCC(=O)N1CCC(CNc2nc3c(s2)CCOc2ccc(C)cc2-3)CC1
IC50 [4]: 7 nM

O=C(CN1CCCCC1)N1CCC(CNc2nc3c(s2)CCOc2ccc(F)cc2-3)CC1
IC50 [6]: 71 nM

O=C(CN1CCOCC1)N1CCC(CNc2nc3c(s2)CCOc2ccc(F)cc2-3)CC1
IC50 [6]: 41 nM

CN(C)CC(=O)N1CCC(CNc2nc3c(s2)CCCc2ccc(F)cc2-3)CC1
IC50 [4]: 4 nM

COCCNCC(=O)N1CCC(CNc2nc3c(s2)CCCc2ccc(F)cc2-3)CC1
IC50 [4]: 2 nM

CN(C)S(=O)(=O)NC[C@H]1CC[C@H](Nc2nc3c(s2)CCSc2ccc(F)cc2-3)CC1
IC50 [4]: 3 nM

O=C(CC1CC1)N[C@H]1CC[C@H](CNc2nc3c(s2)CCCc2ccc(F)cc2-3)CC1
IC50 [4]: 6 nM

CCCCC(=O)N1CCC(CNc2nc3c(s2)CCOc2ccc(OC)cc2-3)CC1
IC50 [4]: 17 nM

Cc1ccc2c(c1)-c1nc(NCC3CCN(C(=O)C(C)C)CC3)sc1CCO2
concentration at 2 h [1]: 2420 ng/g | concentration at 6 h [2]: 880 ng/g | concentration at 6 h [3]: 330 ng/mL | IC50 [4]: 5 nM | IC50 [7]: 61 nM | concentration at 2 h [5]: 840 ng/mL

CC(=O)N1CCC(CNc2nc3c(s2)CCOc2ccc(F)cc2-3)CC1
IC50 [6]: 69 nM

COCC(=O)N1CCC(CNc2nc3c(s2)CCCc2ccc(F)cc2-3)CC1
IC50 [4]: 2 nM

Fc1ccc(-c2csc(Nc3ccccc3)n2)cc1
IC50 [4]: 1600 nM

O=C(N[C@H]1CC[C@H](CNc2nc3c(s2)CCCc2ccc(F)cc2-3)CC1)c1cccs1
IC50 [4]: 15 nM

CN(C)S(=O)(=O)NC[C@H]1CC[C@H](Nc2nc3c(s2)-c2ccccc2Sc2ccccc2-3)CC1
IC50 [4]: 15 nM

COCCCNCC(=O)N1CCC(CNc2nc3c(s2)CCCc2ccc(F)cc2-3)CC1
IC50 [4]: 15 nM

Nc1nc2c(s1)-c1ccccc1Sc1ccccc1-2
IC50 [4]: 1800 nM

O=C(N[C@H]1CC[C@H](CNc2nc3c(s2)CCCc2ccc(F)cc2-3)CC1)C1CC1
IC50 [4]: 6 nM

Cc1ccc2c(c1)-c1nc(NCC3CCN(C(=O)[C@@H]4CCCO4)CC3)sc1CCO2
IC50 [4]: 17 nM

CCCCC(=O)N1CCC(CNc2nc3c(s2)CCOc2cc(F)c(F)cc2-3)CC1
IC50 [4]: 38 nM

CC(C)C(=O)N1CCC(CNc2nc3c(s2)CCOc2cc(F)c(Cl)cc2-3)CC1
IC50 [4]: 13 nM

CC(=O)N1CCC(CNc2nc3c(s2)CCCc2ccc(F)cc2-3)CC1
concentration at 2 h [1]: 3700 ng/g | concentration at 6 h [2]: 290 ng/g | concentration at 6 h [3]: 70 ng/mL | IC50 [4]: 2 nM | IC50 [7]: 254 nM | concentration at 2 h [5]: 950 ng/mL

COC[C@@H]1CCCN1CC(=O)N1CCC(CNc2nc3c(s2)CCCc2ccc(F)cc2-3)CC1
IC50 [4]: 3 nM

CCOC(=O)N1CCC(CNc2nc3c(s2)CCCc2ccc(F)cc2-3)CC1
IC50 [4]: 4 nM

CS(=O)(=O)NC[C@H]1CC[C@H](Nc2nc(-c3ccc(F)cc3)cs2)CC1
IC50 [4]: 23 nM

O=C([C@H]1CCCO1)N1CCC(CNc2nc3c(s2)CCOc2ccc(F)cc2-3)CC1
concentration at 2 h [1]: 2440 ng/g | concentration at 6 h [2]: 1080 ng/g | concentration at 6 h [3]: 390 ng/mL | concentration at 2 h [5]: 970 ng/mL | IC50 [6]: 5 nM

O=C(CN1CCCCC1)N1CCC(CNc2nc3c(s2)CCCc2ccccc2-3)CC1
IC50 [4]: 6 nM

O=C1CCCN1[C@H]1CC[C@H](CNc2nc3c(s2)CCCc2ccc(F)cc2-3)CC1
IC50 [4]: 5 nM

O=C(CCN1CCCCC1)N[C@H]1CC[C@H](CNc2nc3c(s2)CCCc2ccc(F)cc2-3)CC1
IC50 [4]: 150 nM

CN(CC(=O)N1CCC(CNc2nc3c(s2)CCCc2ccc(F)cc2-3)CC1)CC1CC1
IC50 [4]: 3 nM

O=C(CNCC1CCCO1)N1CCC(CNc2nc3c(s2)CCCc2ccc(F)cc2-3)CC1 (stereo not given)
IC50 [4]: 6 nM

COc1ccc2c(c1)-c1nc(NCC3CCN(C(=O)CCN4CCCCC4)CC3)sc1CCO2
IC50 [4]: 2460 nM

CCOCC(=O)N1CCC(CNc2nc3c(s2)CCOc2ccc(F)cc2-3)CC1
IC50 [4]: 28 nM

COCCC(=O)N1CCC(CNc2nc3c(s2)CCOc2ccc(F)cc2-3)CC1
IC50 [6]: 22 nM

O=C(CN1CCOCC1)N1CCC(CNc2nc3c(s2)CCCc2ccc(F)cc2-3)CC1
IC50 [4]: 2 nM

CC(=O)C1(c2ccccc2)CCC(CC(=O)Nc2nc3c(s2)CCCc2ccc(F)cc2-3)CC1 (stereo not given)
IC50 [4]: 15 nM

Cc1ccc2c(c1)-c1nc(NCC3CCN(C(=O)c4ccccn4)CC3)sc1CCO2
IC50 [4]: 25 nM

CN1CCN(CC(=O)N2CCC(CNc3nc4c(s3)CCCc3ccc(F)cc3-4)CC2)CC1
IC50 [4]: 24 nM

O=C1CC[C@H](C(=O)N2CCC(CNc3nc4c(s3)CCCc3ccc(F)cc3-4)CC2)O1
IC50 [4]: 4 nM

CN(C)C(=O)CCCCNc1nc2c(s1)CCCc1ccc(F)cc1-2
IC50 [4]: 25 nM

CC(C)C(=O)N1CCC(CNc2nc3c(s2)CCOc2cc(F)c(F)cc2-3)CC1
IC50 [4]: 40 nM

CCCN(C)CC(=O)N[C@H]1CC[C@H](CNc2nc3c(s2)CCCc2ccc(F)cc2-3)CC1
IC50 [4]: 6 nM

CC(=O)NC1CCN(CC(=O)Nc2nc3c(s2)CCCc2ccc(F)cc2-3)CC1
IC50 [4]: 78 nM

Cc1ccc2c(c1)-c1nc(NCC3CCN(C(=O)COC(C)C)CC3)sc1CCO2
IC50 [4]: 21 nM

O=C([C@H]1CCCO1)N1CCC(CNc2nc3c(s2)CCCc2ccc(F)cc2-3)CC1
Concentration (Rattus norvegicus [8]): 0.86 µg/g and 2.44 µg/g | concentration at 6 h [2]: 670 ng/g | Concentration (Rattus norvegicus [9]): 0.67 µg/g | concentration at 6 h [3]: 220 ng/mL | Concentration (Rattus norvegicus [10]): 220 ng/mL | IC50 [4]: 2 nM

COCCC(=O)N1CCC(CNc2nc3c(s2)CCCc2ccc(F)cc2-3)CC1
IC50 [4]: 2 nM

CCCCC(=O)N[C@H]1CC[C@H](CNc2nc3c(s2)CCCc2ccc(F)cc2-3)CC1
IC50 [4]: 6 nM

CN(C)CCCC(=O)N[C@H]1CC[C@H](CNc2nc3c(s2)CCCc2ccc(F)cc2-3)CC1
IC50 [4]: 290 nM

CN(C)CC(=O)N[C@H]1CC[C@H](CNc2nc3c(s2)CCCc2ccc(F)cc2-3)CC1
IC50 [4]: 81 nM

O=C(CN1CCCCC1)N1CCC(CNc2nc3c(s2)CCCc2ccc(Cl)cc2-3)CC1
IC50 [4]: 7 nM

CCCCC(=O)N1CCC(CNc2nc3c(s2)CCOc2cc(F)c(Cl)cc2-3)CC1
IC50 [4]: 20 nM

O=C(CN1CCCCC1)N1CCC(CNc2nc3c(s2)CCCc2ccc(F)cc2-3)CC1
concentration at 2 h [1]: 1170 ng/g | concentration at 6 h [2]: 620 ng/g | concentration at 6 h [3]: 130 ng/mL | IC50 [4]: 4 nM | concentration at 2 h [5]: 240 ng/mL

CCOCC(=O)N1CCC(CNc2nc3c(s2)CCOc2ccc(C)cc2-3)CC1
IC50 [4]: 18 nM

COC(=O)N[C@H]1CC[C@H](CNc2nc3c(s2)CCCc2ccc(F)cc2-3)CC1
IC50 [4]: 2 nM

O=C(CNCC1CC1)N1CCC(CNc2nc3c(s2)CCCc2ccc(F)cc2-3)CC1
IC50 [4]: 6 nM

O=C(c1ccccc1F)N1CCC(CNc2nc3c(s2)CCCc2ccc(F)cc2-3)CC1
IC50 [4]: 20 nM

COCC(=O)N1CCC(CNc2nc3c(s2)CCOc2ccc(F)cc2-3)CC1
IC50 [6]: 37 nM

O=C(C1CC1)N1CCC(CNc2nc3c(s2)CCCc2ccc(F)cc2-3)CC1
IC50 [4]: 2 nM

CC(C)C(=O)N1CCC(CNc2nc3c(s2)CCCc2ccc(F)cc2-3)CC1
IC50 [4]: 2 nM

CC(C)N1CCN(CC(=O)N[C@H]2CC[C@H](CNc3nc4c(s3)CCCc3ccc(F)cc3-4)CC2)CC1
IC50 [4]: 210 nM

CC(C)C(=O)N1CCC(CNc2nc3c(s2)CCOc2cc(Cl)c(F)cc2-3)CC1
IC50 [4]: 99 nM

CN(CC(=O)N1CCC(CNc2nc3c(s2)CCOc2ccc(F)cc2-3)CC1)CC1CC1
IC50 [6]: 18 nM

O=C(CN1CCCCC1)N[C@H]1CC[C@H](CNc2nc3c(s2)CCCc2ccc(F)cc2-3)CC1
IC50 [4]: 29 nM

O=C([C@@H]1CCCO1)N1CCC(CNc2nc3c(s2)CCOc2ccc(F)cc2-3)CC1
concentration at 2 h [1]: 5480 ng/g | concentration at 6 h [2]: 640 ng/g | concentration at 6 h [3]: 140 ng/mL | concentration at 2 h [5]: 930 ng/mL | IC50 [6]: 19 nM
